# Bioassay records from PubChem BioAssay.
# Most compounds without a hit are left out; they make up all but 2.8% or so of the library.
# PAFAH1B2 inh – blocks human PAF acetylhydrolase 1b catalytic subunit 2. P68402. recombinant PAFAH1B2, FP-rhodamine activity probe, fluorescence polarization. inhibition, % at 3.39 µM. actives 1.2% (n = 340,000). AID 492953;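 active = inhibition above the mean of all tested compounds plus 3 SD, cut at about 24% in these data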;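 note: 0% = enzyme with DMSO and 100% = wells lacking PAFAH1B2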
# Target sequence (P68402 whole entry, looked up): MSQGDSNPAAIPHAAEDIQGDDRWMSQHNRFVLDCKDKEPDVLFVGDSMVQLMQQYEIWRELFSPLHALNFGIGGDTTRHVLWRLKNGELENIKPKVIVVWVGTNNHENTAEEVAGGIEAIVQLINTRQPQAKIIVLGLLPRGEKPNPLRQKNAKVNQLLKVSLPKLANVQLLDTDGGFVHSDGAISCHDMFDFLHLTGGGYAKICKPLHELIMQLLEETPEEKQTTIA
# PAFAH2 FP inh – inhibitors of human PAFAH2 | Q99487 | recombinant PAFAH2, FP-rhodamine activity probe, fluorescence polarization | inhibition, % at 3.39 µM | actives 0.99% (n = 340,000);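 active = inhibition above the mean over all tested compounds plus 3 SD, cut at about 30% in these data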;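 note: inhibitors block probe labeling of enzyme so polarization drops; 0% = enzyme with DMSO and 100% = wells lacking PAFAH2 protein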
# PAFAH1B3 inh – inhibitors of human PAFAH1B3. Q15102. recombinant PAFAH1B3, FP-rhodamine probe, fluorescence polarization. inhibition, % at 3.39 µM. actives 0.28% (n = 340,000). AID 492972;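 active = inhibition above the screen-wide average of all tested compounds plus 3 SD, cut at about 25% in these data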;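 note: 0% = enzyme with DMSO only and 100% = wells lacking PAFAH1B3 protein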
# Target sequence (Q15102 whole entry, looked up): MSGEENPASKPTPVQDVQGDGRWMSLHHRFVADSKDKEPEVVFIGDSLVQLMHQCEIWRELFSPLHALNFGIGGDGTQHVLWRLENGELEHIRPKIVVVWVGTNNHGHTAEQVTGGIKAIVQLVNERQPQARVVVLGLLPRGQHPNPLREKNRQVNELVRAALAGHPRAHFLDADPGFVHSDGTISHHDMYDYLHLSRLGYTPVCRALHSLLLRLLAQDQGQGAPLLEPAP
# ASAP1 GAP inh – ASAP1 ArfGAP inhibition | Q9ULH1 | ASAP1-stimulated ARF1 GTP hydrolysis, GDP FP detection | inhibition, % at 16.5 µM | actives 0.19% (n = 360,000) | AID 624377; in the data active = inhibition above about 25%;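 note: 0% = vehicle with enzyme and substrate and 100% = no enzyme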
# ARFGAP1 inh – rat ARFGAP1 inhibition | Arfgap1-stimulated ARF1 GTP hydrolysis, GDP FP detection | inhibition, % at 16.5 µM | actives 0.26% (n = 360,000) | AID 651572;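 active = inhibition above a per-plate limit, mean inhibition of low control wells plus 3 SD, cut at about 25% in these data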;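 note: 0% = DMSO wells with enzyme and 100% = wells lacking Arfgap1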
#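 Material: rat Arfgap1 GAP domain (His6, aa 1-136), purified enzyme. Also added: human ARF1(Δ1-17)-GTP substrate. Compound dosing: 16.5 µM single point, 1.26% DMSO. Timing: enzyme reaction 120 min at 25 °C after 20 min preincubation. Signal: GDP detection by fluorescence polarization. Read-out basis: percent inhibition of GAP-stimulated GDP formation, scaled between DMSO and no-Arfgap1 medians.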
# pPAFAH inh – pPAFAH (human) enzyme inhibition; AID 463082; recombinant pPAFAH, FP-rhodamine probe fluorescence polarization; actives 1.5% (n = 330,000); inhibition, % at 3.39 µM;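 active = inhibition above the mean inhibition across the screen plus 3 SD, cut at about 25% in these data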;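 note: inhibitors block binding of the rhodamine activity-based probe so polarization drops; 0% = enzyme with DMSO and 100% = wells lacking pPAFAH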
# PAFAH2 confirm – PAFAH2 (human) inhibition, confirmed; shares compounds with PAFAH2 FP inh; recombinant PAFAH2, FP-rhodamine activity probe, fluorescence polarization; inhibition, % at 3.39 µM; actives 65% (n = 2,300);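 active = mean inhibition over three repeats above a set limit taken from the earlier primary screen, cut at about 30% in these data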;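 note: inhibitor blocks binding of rhodamine activity probe so polarization falls; 0% = enzyme with DMSO and 100% = wells lacking PAFAH2 protein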
# The depositor's hits bear a star; / = not tested or not shown.
SMILES,PAFAH1B2 inh,PAFAH2 FP inh,PAFAH1B3 inh,ASAP1 GAP inh,ARFGAP1 inh,pPAFAH inh,PAFAH2 confirm
O=S(=O)(Nc1c(O)ccc2ccccc12)c1cccc2ccccc12,6,32*,20,/,/,12,16
CCN(CC)S(=O)(=O)c1ccc2c(c1)nc(CCC(=O)OCC(=O)Nc1cc(OC)cc(OC)c1)n2C,3,52*,2,-2,3,10,36*
CC1CCCC(C)N1/N=C/c1ccc(N(C)C)cc1 (centres undefined),2,38*,5,0,2,-1,4
COc1ccc(/C=C/C(=O)OCC(=O)NC2CCCC2)cc1,-3,83*,-1,-8,10,8,86*
C=CCN(CC=C)Cc1cc(=O)oc2cc(C)cc(C)c12,/,/,/,13,-1,/,/
O=C(COC(=O)c1n[nH]c2ccccc12)Nc1ccccc1,1,76*,6,3,4,0,67*
CC1CCCC(NC(=O)COC(=O)/C=C/c2ccco2)C1C (centres undefined),0,86*,6,4,5,8,79*
CCN(CC)S(=O)(=O)c1cccc(C(=O)OCC(=O)C23CC4CC(CC(C4)C2)C3)c1,8,40*,0,-22,13,5,25
CCn1c(SCc2c(Cl)cccc2Cl)nnc1-c1nn(-c2ccccc2)ccc1=O,0,49*,9,-6,9,5,26
N#CCC1(O)C(=O)Nc2ccccc21 (centres undefined),/,/,/,-8,-6,/,/
CC(c1ccccc1)n1c(-c2cccs2)nc2c(c(=O)c3ccccc3n2C)c1=O (centres undefined),/,/,/,-12,7,-1,/
CCN(C(=O)CSc1nnc(C(C)N(C)C)n1-c1ccc(F)cc1)C1CCS(=O)(=O)C1 (centres undefined),-1,-3,9,-3,-1,4,/
COc1ccccc1N1CCN(C(=O)c2ccc3nc(-c4ccco4)c(-c4ccco4)nc3c2)CC1,4,10,3,1,1,11,/
Cc1c(C)c2c(OCC(=O)NCC(C)C)cc3c(c2oc1=O)CCC(C)(C)O3,4,72*,6,-11,-4,/,52*
C/C(=N/OC(=O)c1c(F)cccc1F)c1nccs1,6,24,1,0,6,8,/
Cc1ccc(S(=O)(=O)N2CCC(C(=O)OCC(=O)N3C(C)CCCC3C)CC2)cc1C (centres undefined),/,/,/,12,-19,/,/
COc1ccc(/C=C/C(=O)OCC(=O)N2CCCC2)c(OC)c1,1,16,-2,-3,8,5,/
CCCC(C(=O)NNC(=O)c1ccncc1)c1ccccc1 (centres undefined),4,-2,5,-4,-10,0,/
O=C(COC(=O)c1ccc(O)cc1)Nc1ccc2c(c1)OCO2,2,89*,4,1,-14,11,81*
Cc1cc(C)c(S(=O)(=O)Nc2ccccc2-c2ccccc2)c(C)c1,18,-4,4,-16,-7,3,/
Oc1oc(-c2ccccc2)nc1C=NCc1ccncc1,1,52*,8,-5,10,15,37*
O=C(NCCC(=O)N(CCc1ccccc1)Cc1ccccc1)c1ccc(Br)cc1,4,-2,-1,-13,5,4,/
O=C(c1ccc2oc(Cc3ccc(Cl)cc3)nc2c1)N1CC[C@H](O)C1,7,71*,4,0,-3,6,63*
Cc1c(Cl)cccc1NC(=O)COC(=O)C12CC3CC(CC(O)(C3)C1)C2,-1,43*,4,-10,15,-2,16
CCC1CCCCN1C(=O)CCC(=O)Nc1nnc(C(F)(F)F)s1 (centres undefined),13,7,7,21,-6,0,/
CC(C)(C)OC(=O)C[C@H]1C/C=C\C[C@@H](CC(=O)N[C@@H](CO)Cc2ccccc2)C(=O)NCCOC1=O,3,-2,0,9,7,6,/
CCC(CC)C(=O)OCC(=O)NC12CC3CC(CC(C3)C1)C2,10,64*,9,-4,5,4,43*
O=C1C(Cl)=C(Nc2ccccc2O)C(=O)N1CCc1ccccc1,6,44*,-14,15,2,19,37*
O=C(O)c1ccc(S(=O)(=O)N2CCCCCCC2)cc1,/,/,/,-10,1,/,/
Nc1ccc(C(=O)OCC(=O)Nc2cccc(S(=O)(=O)NC3=NCCCCC3)c2)cc1[N+](=O)[O-],3,54*,4,-6,10,6,60*
